These compounds were tested on Staphylococcus epidermidis (assay: Antimicrobial activity against Staphylococcus epidermidis ATCC 35984TCC BAA-1721). Settings: not given.
Type: functional, organism-based
In short: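 Microtiter broth dilution; S. epidermidis ATCC 35984 grown in tryptic soy broth, inoculum 5 × 10⁵ cfu/mL, 16 h static incubation at 37 °C. Compound tested over 130 - 0.3 μg/mL. Technical duplicates, biological triplicate; percentage inhibition fitted by nonlinear regression to IC50.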
Work on `COc1ccc(/C=C2\OC(=O)C=C2c2ccc(O)c(Br)c2)cc1` yielded an IC50 of 42 µM. `O=C1C=C(c2ccc(O)c(Br)c2)/C(=C/c2ccc(O)cc2)O1` showed an IC50 of 38 µM. For `O=C1C=C(c2ccc(O)c(Br)c2)/C(=C/c2ccc(O)c(Br)c2)O1`, the IC50 was 28 µM. For `COc1ccc(/C=C2\OC(=O)C=C2c2ccc(O)cc2)cc1` [RUBROLIDE F], the IC50 was 79 µM. With `COc1ccc(/C=C2\OC(=O)C=C2c2ccc(O)cc2)cc1Br` the IC50 was 98 µM. For `O=C1C=C(c2ccc(O)cc2)/C(=C/c2ccc(O)cc2)O1` [RUBROLIDE E], the IC50 was 21 µM.

What follows are compounds tested on Escherichia coli (assay: Antimicrobial activity against Escherichia coli O157:H7 at 100 ug/ml). Settings: read-out: GI.
Type: functional
`COc1ccc(/C=C2\OC(=O)C=C2c2ccc(O)c(Br)c2)cc1` gave an inhibition of growth at 100 µg/mL of 14%. `O=C1C=C(c2ccc(O)c(Br)c2)/C(=C/c2ccc(O)cc2)O1` was tested, and the inhibition of growth at 100 µg/mL was 0%. `O=C1C=C(c2ccc(O)c(Br)c2)/C(=C/c2ccc(O)c(Br)c2)O1` was tested, and the inhibition of growth at 100 µg/mL was 25%. In the case of `COc1ccc(/C=C2\OC(=O)C=C2c2ccc(O)cc2)cc1` [RUBROLIDE F], the inhibition of growth at 100 µg/mL is reported as 15%. `COc1ccc(/C=C2\OC(=O)C=C2c2ccc(O)cc2)cc1Br` gave an inhibition of growth at 100 µg/mL of 22%. Work on `O=C1C=C(c2ccc(O)cc2)/C(=C/c2ccc(O)cc2)O1` [RUBROLIDE E] yielded an inhibition of growth at 100 µg/mL of 16%.

The compounds below were run on Enterococcus faecalis (assay: Antimicrobial activity against gentamycin- and vancomycin-resistant Enterococcus faecalis ATCC 700802 at 100 ug/ml). Settings: read-out: GI.
Type: functional
`COc1ccc(/C=C2\OC(=O)C=C2c2ccc(O)c(Br)c2)cc1` showed an inhibition of growth at 100 µg/mL of 2%. Work on `O=C1C=C(c2ccc(O)c(Br)c2)/C(=C/c2ccc(O)cc2)O1` yielded an inhibition of growth at 100 µg/mL of 16%. Work on `O=C1C=C(c2ccc(O)c(Br)c2)/C(=C/c2ccc(O)c(Br)c2)O1` yielded an inhibition of growth at 100 µg/mL of 2%. `COc1ccc(/C=C2\OC(=O)C=C2c2ccc(O)cc2)cc1` [RUBROLIDE F] gave an inhibition of growth at 100 µg/mL of 47%. `COc1ccc(/C=C2\OC(=O)C=C2c2ccc(O)cc2)cc1Br` was tested, and the inhibition of growth at 100 µg/mL was 43%. `O=C1C=C(c2ccc(O)cc2)/C(=C/c2ccc(O)cc2)O1` [RUBROLIDE E] gave an inhibition of growth at 100 µg/mL of 89%.

These compounds were tested on Staphylococcus aureus (assay: Antimicrobial activity against methicillin-resistant Staphylococcus aureus ATCC BAA-1720). Settings: not given.
Type: functional, organism-based
For `COc1ccc(/C=C2\OC(=O)C=C2c2ccc(O)c(Br)c2)cc1`, the IC50 was 360 µM. In the case of `O=C1C=C(c2ccc(O)c(Br)c2)/C(=C/c2ccc(O)cc2)O1`, the IC50 is reported as 82 µM. In the case of `O=C1C=C(c2ccc(O)c(Br)c2)/C(=C/c2ccc(O)c(Br)c2)O1`, the IC50 is reported as 89 µM. `COc1ccc(/C=C2\OC(=O)C=C2c2ccc(O)cc2)cc1` [RUBROLIDE F] gave an IC50 of 1010 µM. Work on `COc1ccc(/C=C2\OC(=O)C=C2c2ccc(O)cc2)cc1Br` yielded an IC50 of 256 µM. Work on `O=C1C=C(c2ccc(O)cc2)/C(=C/c2ccc(O)cc2)O1` [RUBROLIDE E] yielded an IC50 of 105 µM.

From ChEMBL document CHEMBL2150962, “Antimicrobial rubrolides from a South African species of Synoicum tunicate” (J Nat Prod, 2012)
